ChEMBL document CHEMBL3817780, “Structure-Based Design of 1,4-Dibenzoylpiperazines as β-Catenin/B-Cell Lymphoma 9 Protein-Protein Interaction Inhibitors” (ACS Med Chem Lett, 2016)
Blank lines part the entries; values can stand above or below the compound they belong to. The source made the active and inactive calls. The calls are words filed in the database; no cut-off is given here.

How the values were obtained:
[1] = Competitive inhibition of N-terminally fluorescein-labeled human BCL9 (350 to 375 residues) interaction with beta-catenin D145A mutant (138 to 686 residues) (unknown origin) expressed in Escherichia coli BL21 DE3 after 3 hrs by fluorescence polarization assay
[2] = Cytotoxicity against Wnt-activated human HCT116 cells assessed as reduction in cell viability after 72 hrs by MTS assay; type: functional, cell-based; settings: HCT-116, 72 h
A549 [3] = assay: Cytotoxicity against Wnt-signaling latent human A549 cells assessed as reduction in cell viability after 72 hrs by MTS assay; type: functional, cell-based; settings: A549, 72 h
HEK293 = assay: Cytotoxicity against HEK293 cells assessed as reduction in cell viability after 72 hrs by MTS assay; type: cell-based; settings: Homo sapiens, HEK293, 72 h
[4] = Competitive inhibition of N-terminally fluorescein-labeled human BCL9 (350 to 375 residues) interaction with beta-catenin E155A mutant (138 to 686 residues) (unknown origin) expressed in Escherichia coli BL21 DE3 after 3 hrs by fluorescence polarization assay
A549 [5] = assay: Selectivity ratio of IC50 for human A549 cells to IC50 for human SW480 cells; type: functional
[6] = Selectivity ratio of IC50 for human HEK293 cells to IC50 for human HCT116 cells; type: ADME, cell-based; settings: HEK293 cells versus HCT116 cells, read-out: Ratio IC50
[7] = target: T1, Catenin beta-1 (Homo sapiens) (UniProt P35222); assay: Inhibition of beta-catenin (unknown origin) expressed in HEK293 cells after 24 hrs by topflash dual luciferase reporter gene assay; type: cell-based
T1 sequence (whole entry): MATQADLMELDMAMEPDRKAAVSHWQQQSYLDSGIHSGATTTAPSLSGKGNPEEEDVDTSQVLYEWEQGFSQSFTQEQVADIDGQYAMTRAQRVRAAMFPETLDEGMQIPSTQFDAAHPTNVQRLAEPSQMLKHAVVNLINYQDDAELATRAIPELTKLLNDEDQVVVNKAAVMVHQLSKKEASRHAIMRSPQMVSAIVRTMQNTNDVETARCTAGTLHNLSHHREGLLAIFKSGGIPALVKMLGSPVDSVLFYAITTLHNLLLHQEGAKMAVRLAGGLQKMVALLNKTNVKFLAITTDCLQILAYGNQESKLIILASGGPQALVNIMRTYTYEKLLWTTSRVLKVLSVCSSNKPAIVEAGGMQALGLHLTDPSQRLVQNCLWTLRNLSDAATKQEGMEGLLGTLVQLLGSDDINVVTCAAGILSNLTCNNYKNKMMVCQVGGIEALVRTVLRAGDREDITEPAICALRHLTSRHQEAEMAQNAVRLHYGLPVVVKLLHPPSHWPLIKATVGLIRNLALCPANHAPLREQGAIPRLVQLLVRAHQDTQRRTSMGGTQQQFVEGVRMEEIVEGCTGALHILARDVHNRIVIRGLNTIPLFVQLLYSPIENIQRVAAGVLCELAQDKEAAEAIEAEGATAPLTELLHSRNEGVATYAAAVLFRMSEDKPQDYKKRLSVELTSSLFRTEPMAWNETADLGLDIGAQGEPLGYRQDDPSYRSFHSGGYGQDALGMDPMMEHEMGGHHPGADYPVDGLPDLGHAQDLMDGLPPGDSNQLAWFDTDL
Summary of the method: (§1)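 HEK293 cells transfected with pcDNA3.1−β-catenin; TOPFlash reporter carries wild-type Tcf binding sites and FOPFlash carries mutant Tcf sites; luciferase activity read across a dose series; mean ± standard deviation, n = 2.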

SW480 = assay: Cytotoxicity against Wnt-activated human SW480 cells assessed as reduction in cell viability after 72 hrs by MTS assay; type: functional, cell-based; settings: SW480, 72 h
[8] = Selectivity ratio of IC50 for HEK293 cells to IC50 for human SW480 cells; type: ADME, cell-based; settings: HEK293 cells versus SW480 cells, read-out: Ratio IC50
A549 [9] = assay: Selectivity ratio of IC50 for human A549 cells to IC50 for human HCT116 cells; type: functional
[10] = target: T2, beta-catenin-B-cell lymphoma 9 protein complex (Homo sapiens, UniProt P35222); assay: Competitive inhibition of wild type beta-catenin (unknown origin) expressed in Escherichia coli BL21 DE3 interaction with N-terminally biotinylated human BCL9 (350 to 375 residues) by alpha screen assay
T2 sequence (P35222 whole entry): T1 sequence (whole entry)
T2 sequence (O00512 whole entry): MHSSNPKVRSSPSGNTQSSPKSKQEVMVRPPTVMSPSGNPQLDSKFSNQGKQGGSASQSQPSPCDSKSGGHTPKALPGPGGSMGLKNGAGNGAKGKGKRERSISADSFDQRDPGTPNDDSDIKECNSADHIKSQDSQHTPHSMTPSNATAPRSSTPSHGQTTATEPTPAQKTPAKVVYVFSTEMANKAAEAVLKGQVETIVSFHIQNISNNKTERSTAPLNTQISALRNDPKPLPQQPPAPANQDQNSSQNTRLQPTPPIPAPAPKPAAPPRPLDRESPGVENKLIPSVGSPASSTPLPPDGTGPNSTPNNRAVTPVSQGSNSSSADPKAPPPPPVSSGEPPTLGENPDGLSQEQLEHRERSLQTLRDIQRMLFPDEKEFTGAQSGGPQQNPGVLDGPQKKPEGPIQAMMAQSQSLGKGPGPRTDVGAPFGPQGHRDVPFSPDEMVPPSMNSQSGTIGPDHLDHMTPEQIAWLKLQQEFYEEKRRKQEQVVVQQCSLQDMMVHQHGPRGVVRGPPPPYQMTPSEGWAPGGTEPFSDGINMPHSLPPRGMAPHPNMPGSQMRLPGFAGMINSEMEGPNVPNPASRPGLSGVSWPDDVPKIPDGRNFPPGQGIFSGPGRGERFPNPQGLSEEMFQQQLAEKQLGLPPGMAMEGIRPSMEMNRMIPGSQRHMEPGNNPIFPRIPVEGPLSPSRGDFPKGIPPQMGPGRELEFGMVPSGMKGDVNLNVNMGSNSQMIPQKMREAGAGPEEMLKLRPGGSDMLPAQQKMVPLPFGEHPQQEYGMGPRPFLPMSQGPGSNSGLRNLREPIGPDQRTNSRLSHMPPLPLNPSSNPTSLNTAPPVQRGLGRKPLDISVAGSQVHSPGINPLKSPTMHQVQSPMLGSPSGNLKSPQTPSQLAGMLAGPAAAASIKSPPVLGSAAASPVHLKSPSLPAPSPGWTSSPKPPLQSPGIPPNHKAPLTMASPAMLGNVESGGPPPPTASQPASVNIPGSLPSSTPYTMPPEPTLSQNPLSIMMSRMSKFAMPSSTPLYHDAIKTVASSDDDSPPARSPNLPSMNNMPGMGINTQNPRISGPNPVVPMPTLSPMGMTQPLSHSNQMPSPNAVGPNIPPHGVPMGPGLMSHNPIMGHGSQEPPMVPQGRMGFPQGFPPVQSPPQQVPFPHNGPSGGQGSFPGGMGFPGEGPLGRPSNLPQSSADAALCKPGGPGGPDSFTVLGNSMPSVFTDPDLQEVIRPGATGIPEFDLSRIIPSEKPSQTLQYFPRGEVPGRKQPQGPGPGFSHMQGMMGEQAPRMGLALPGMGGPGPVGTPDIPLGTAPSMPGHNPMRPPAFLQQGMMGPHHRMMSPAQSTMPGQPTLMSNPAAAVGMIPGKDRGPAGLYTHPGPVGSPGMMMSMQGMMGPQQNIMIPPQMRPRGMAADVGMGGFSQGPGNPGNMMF
Summary of the method: (§2)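 Competitive AlphaScreen binding assays run in parallel against wild-type β-catenin, one with the BCL9 partner and one with the E-cadherin partner; data given as mean ± standard deviation, n = 3.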

[11] = Competitive inhibition of N-terminally fluorescein-labeled human BCL9 (350 to 375 residues) interaction with beta-catenin D145A/E155A double mutant (138 to 686 residues) (unknown origin) expressed in Escherichia coli BL21 DE3 after 3 hrs by fluorescence polarization assay
[12] = target: Cadherin-1/Transcription factor 7-like 2 (Homo sapiens, UniProt P12830+Q9NQB0); assay: Competitive inhibition of wild type beta-catenin (unknown origin) expressed in Escherichia coli BL21 DE3 interaction with N-terminally biotinylated human E-cadherin (824 to 887 residues) by alpha screen assay; summary of the method: as §2
[13] = target: T1, Catenin beta-1 (Homo sapiens); assay: Inhibition of beta-catenin (unknown origin) expressed in HEK293 cells up to 100 uM after 24 hrs by fopflash dual luciferase reporter gene assay; type: cell-based; summary of the method: as §1
Homo sapiens = species on record: Homo sapiens; assay: Selectivity ratio of Ki for wild type beta-catenin (unknown origin)/ N-terminally biotinylated human BCL9 (350 to 375 residues) interaction to Ki for wild type beta-catenin (unknown origin)/N-terminally biotinylated human E-cadherin (824 to 887 residues) interaction

Chain of Cadherin-1/Transcription factor 7-like 2 (Q9NQB0 whole entry, the tested form may be a part): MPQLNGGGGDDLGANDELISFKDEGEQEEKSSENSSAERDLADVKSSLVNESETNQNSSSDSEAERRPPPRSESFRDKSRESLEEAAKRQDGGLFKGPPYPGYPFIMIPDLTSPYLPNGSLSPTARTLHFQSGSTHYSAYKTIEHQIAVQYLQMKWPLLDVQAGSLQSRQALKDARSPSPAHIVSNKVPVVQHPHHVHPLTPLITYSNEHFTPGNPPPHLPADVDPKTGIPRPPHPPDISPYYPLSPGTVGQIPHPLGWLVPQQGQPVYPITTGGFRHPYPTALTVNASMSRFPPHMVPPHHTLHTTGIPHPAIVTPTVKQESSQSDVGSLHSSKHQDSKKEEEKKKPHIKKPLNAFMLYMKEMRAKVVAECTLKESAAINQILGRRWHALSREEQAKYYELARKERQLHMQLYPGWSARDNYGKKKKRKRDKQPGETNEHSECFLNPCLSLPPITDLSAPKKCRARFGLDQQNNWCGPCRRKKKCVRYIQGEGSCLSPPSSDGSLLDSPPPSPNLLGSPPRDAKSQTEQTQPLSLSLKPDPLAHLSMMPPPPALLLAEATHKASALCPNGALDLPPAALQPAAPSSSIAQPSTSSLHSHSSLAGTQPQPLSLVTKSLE
Chain of Cadherin-1/Transcription factor 7-like 2 (P12830 whole entry, the tested form may be a part): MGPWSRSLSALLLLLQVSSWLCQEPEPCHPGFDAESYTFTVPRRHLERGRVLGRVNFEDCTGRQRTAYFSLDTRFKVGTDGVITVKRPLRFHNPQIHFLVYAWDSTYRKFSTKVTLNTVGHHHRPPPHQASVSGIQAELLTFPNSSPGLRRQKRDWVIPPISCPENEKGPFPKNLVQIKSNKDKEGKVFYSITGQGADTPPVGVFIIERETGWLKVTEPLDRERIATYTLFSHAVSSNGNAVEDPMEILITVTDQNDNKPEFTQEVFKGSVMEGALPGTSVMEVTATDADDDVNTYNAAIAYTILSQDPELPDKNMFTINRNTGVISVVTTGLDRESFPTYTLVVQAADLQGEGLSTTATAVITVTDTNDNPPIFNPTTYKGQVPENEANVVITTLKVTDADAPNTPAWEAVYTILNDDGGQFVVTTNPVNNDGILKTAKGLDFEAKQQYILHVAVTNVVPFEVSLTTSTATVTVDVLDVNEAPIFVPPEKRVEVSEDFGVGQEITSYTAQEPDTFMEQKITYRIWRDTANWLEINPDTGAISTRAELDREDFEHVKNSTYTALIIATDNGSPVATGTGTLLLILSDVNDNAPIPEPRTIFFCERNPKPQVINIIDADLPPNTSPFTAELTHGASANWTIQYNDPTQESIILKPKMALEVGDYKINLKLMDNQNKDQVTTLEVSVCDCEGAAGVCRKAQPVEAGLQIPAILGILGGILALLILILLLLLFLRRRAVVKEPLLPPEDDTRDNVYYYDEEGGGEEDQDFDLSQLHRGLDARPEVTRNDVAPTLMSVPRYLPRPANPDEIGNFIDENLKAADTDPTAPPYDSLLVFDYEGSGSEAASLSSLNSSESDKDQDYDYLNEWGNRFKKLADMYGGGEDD

inhibition [7]: Dose-dependent effect
IC50 [10]: 5.6 µM
IC50 [12]: 550 µM
Ki [12]: 510 µM
inhibition [13]: inactive
Structure (SMILES): Cl.Cl.O=C(c1cc(F)cc(N2CCNCC2)c1)N1CCN(C(=O)c2ccc(O[C@H]3CCNC3)c(C3CCCCC3)c2)CC1
Ki [1]: 29 µM
IC50 [2]: 26 µM
IC50 (A549 [3]): 300 µM
IC50 (HEK293): 130 µM
Ki [4]: 39 µM
Ratio IC50 (A549 [5]): >10
selectivity ratio [6]: 3
IC50 (SW480): 22 µM
selectivity ratio [8]: 3
Ratio IC50 (A549 [9]): >10
Ki [11]: 53 µM

Ki [10]: 70 µM
Structure (SMILES): CC1(C)CCC(c2cc(C(=O)N3CCN(C(=O)c4cc(F)cc(N5CCNCC5)c4)CC3)ccc2O[C@H]2CCNC2)CC1

Structure (SMILES): O=C(Nc1ccc(OC2CCNC2)c(-c2ccc(F)cc2)c1)c1ccc(O[C@H]2CCNC2)c(-c2ccc(F)c(F)c2)c1 (stereo partly specified)
Ratio Ki (Homo sapiens): 125
Ki [10]: 2.1 µM

Structure (SMILES): O=C(c1cc(F)cc(N2CCNCC2)c1)N1CCN(C(=O)c2ccc(O[C@H]3CCNC3)c(-c3ccc(F)cc3)c2)CC1
IC50 (SW480): 86 µM

Ki [10]: 170 µM
Structure (SMILES): CCC1CCC(c2cc(C(=O)N3CCN(C(=O)c4cc(F)cc(N5CCNCC5)c4)CC3)ccc2O[C@H]2CCNC2)CC1 (stereo partly specified)

Ki [10]: 20 µM
Structure (SMILES): O=C(c1cc(F)cc(C2CCNCC2)c1)N1CCN(C(=O)c2ccc(O[C@H]3CCNC3)c(-c3ccc(F)cc3)c2)CC1

Ki [10]: 45 µM
Structure (SMILES): O=C(c1cc(F)cc(N2CCNCC2)c1)N1CCN(C(=O)c2ccc(O[C@H]3CCNC3)c(C3CCC(F)(F)CC3)c2)CC1

inhibition [7]: Dose-dependent effect
Ki [10]: 16 µM
Structure (SMILES): Cl.Cl.O=C(c1cc(F)cc(N2CCNCC2)c1)N1CCN(C(=O)c2ccc(O[C@H]3CCNC3)c(C3CCC(C(F)(F)F)CC3)c2)CC1 (stereo partly specified)
IC50 [2]: 39 µM
IC50 (A549 [3]): > 400 µM
IC50 (HEK293): 130 µM
Ratio IC50 (A549 [5]): >10
selectivity ratio [6]: 3
IC50 (SW480): 44 µM
selectivity ratio [8]: 3
Ratio IC50 (A549 [9]): >10

Ki [10]: > 500 µM
Structure (SMILES): NCCc1cc(F)cc(C(=O)N2CCN(C(=O)c3cnc(O[C@H]4CCNC4)c(-c4ccc(F)cc4)c3)CC2)c1

Structure (SMILES): CC(C)c1cc2c(c(O)c1O)[C@@]1(C(=O)O)CCCC(C)(C)[C@@H]1CC2 [CARNOSIC ACID]
Ki [10]: 5.3 µM

Ki [10]: 53 µM
Structure (SMILES): O=C(c1cc(F)cc(N2CCNCC2)c1)N1CCN(C(=O)c2ccc(O[C@H]3CCNC3)c(C3CCCC3)c2)CC1
